# MLL AF4-AF9 inh: blocks AF4 peptide binding to human AF9; AlphaScreen, biotin-AF4 peptide binding to FLAG-AF9; P42568; inhibition, % at 10 µM; actives 0.47% (n = 350,000); AID 651704;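 active means every replicate reaching a set inhibition limit, whatever the replicate mean, cut at about 25% in these data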;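 further: 0% = plate neutral control median and 100% = total signal loss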
# N-glyco inh: blocks N-linked glycosylation in D54 reporter cells. actives 0.23% (n = 360,000). D54 ERlucT glycosylation luciferase reporter, 24 h; percent of 100 nM tunicamycin response. reporter increase, % at 12.5 µM;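 active means mean luciferase reporter signal, scaled so untreated is 0 and the glycosylation-blocking control 100, at or above a set limit in every replicate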;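 further: luciferase carries N-glycosylation sites so blocking glycosylation raises the light; 0% = median of neutral control wells and 100% = median of 100 nM tunicamycin wells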
# RAD52 anneal inh: blocks human RAD52 DNA annealing; actives 0.46% (n = 360,000); P43351; recombinant RAD52 DNA annealing, FRET fluorescence; inhibition, % at 18.7 µM; AID 651710;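 active means every replicate showing at least 50% inhibition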
# NSD2 HMT inh: inhibitors of human histone methyltransferase NSD2 | O96028 | AID 743445 | actives 0.54% (n = 310,000) | NSD2 peptide methylation, AlphaScreen, 120 min | inhibition, % at 12.5 µM; in the data active means inhibition above about 50%
# RAD54 inh: inhibitors of human RAD54 branch migration | actives 0.14% (n = 360,000) | Q92698 | inhibition, % at 10.4 µM | RAD54 Holliday junction branch migration, FAM/BHQ fluorescence;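 active means mean normalized replicate activity at least 40 and at least half of replicates scoring 40 or more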;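 further: 0% = median of neutral control wells and 100% = median of positive control wells; inhibitors cause a drop in the FAM fluorescence signal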
# Target sequence (Q92698 whole entry, looked up): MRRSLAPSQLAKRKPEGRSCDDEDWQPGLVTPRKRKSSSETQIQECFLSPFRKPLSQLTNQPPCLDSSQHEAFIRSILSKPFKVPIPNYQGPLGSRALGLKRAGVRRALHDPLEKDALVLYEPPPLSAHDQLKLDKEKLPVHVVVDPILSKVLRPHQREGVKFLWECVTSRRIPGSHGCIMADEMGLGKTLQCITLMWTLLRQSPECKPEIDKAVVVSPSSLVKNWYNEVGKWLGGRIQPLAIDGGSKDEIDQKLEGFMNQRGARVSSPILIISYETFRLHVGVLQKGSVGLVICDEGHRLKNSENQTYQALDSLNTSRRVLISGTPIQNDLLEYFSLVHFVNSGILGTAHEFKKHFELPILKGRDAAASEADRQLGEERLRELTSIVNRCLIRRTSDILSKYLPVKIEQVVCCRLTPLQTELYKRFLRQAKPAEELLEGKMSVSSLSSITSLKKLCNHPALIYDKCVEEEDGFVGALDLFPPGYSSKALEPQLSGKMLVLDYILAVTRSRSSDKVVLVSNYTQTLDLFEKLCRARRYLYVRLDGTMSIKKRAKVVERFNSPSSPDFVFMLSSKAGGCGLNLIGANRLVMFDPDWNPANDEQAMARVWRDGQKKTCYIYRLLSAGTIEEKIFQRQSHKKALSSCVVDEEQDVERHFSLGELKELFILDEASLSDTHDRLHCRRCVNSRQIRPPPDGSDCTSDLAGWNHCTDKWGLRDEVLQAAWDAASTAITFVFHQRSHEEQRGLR
# FN deposit inh: fibronectin deposition inhibition. AH1F fibroblasts, Alexa488-fibronectin deposition fluorescence, overnight. inhibition, % at 12.6 µM. actives 0.086% (n = 350,000);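 active means mean inhibition across replicates of 30% or more, regardless of how many single replicates reach that level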;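 further: positive control wells lacked labelled fibronectin entirely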
#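 Material – AH1F fibroblast monolayer, labelled fibronectin deposition · Reagent – labelled fibronectin 24 nM · Timing – 1 h adhesion, overnight exposure · Measured by – fluorescence at 485 nm excitation, 525 nm emission · Read-out – inhibition of fibronectin deposition signal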
# AlphaScreen art: interferes with AlphaScreen signal, flagging NSD2 false positives | AC35, µM (top dose mostly 10 µM), inactives show at the top dose activity change, negative = signal loss | actives 9.4% (n = 1,500) | AlphaScreen artifact counterscreen, preloaded methylated H4 peptide | shares compounds with NSD2 HMT inh; call rule not given here
# Active calls of the source: *; . = no result given; + = active, no number. Most compounds without a hit are left out; they make up all but 1.2% or so of the library.
SMILES,MLL AF4-AF9 inh,N-glyco inh,RAD52 anneal inh,NSD2 HMT inh,RAD54 inh,FN deposit inh,AlphaScreen art
CSc1ccccc1NC(=O)CN(C)C(=O)COc1ncnc2ccccc12,-1,-1,-6,56*,7,1,1%
CCN(CC)CCCN(Cc1cc2cc3c(cc2[nH]c1=O)OCO3)C(=S)NCc1ccco1,5,-2,5,74*,.,4,-1%
Cc1ccccc1CN1CCN(C(=O)c2ccco2)CC1,-9,-5,-6,56*,-2,3,-5%
Cc1[nH][nH]c(=O)c1C(c1c(C)[nH][nH]c1=O)c1cn(Cc2ccccc2Cl)c2ccccc12,.,19,.,115*,-3,20,-22%
C[C@]12C(=O)N(c3cccc(Cl)c3)C(=O)N1[C@H]1c3ccccc3OC[C@@H]1[C@H]2c1ccccc1,.,-13,.,.,3,.,.
O=C1NNC(c2ccccc2)=N/C1=C\c1ccco1,5,2,-35,35,-15,3,.
O=C(Nc1ccc(F)cc1)Nc1ccc2c(c1)[C@H]1C[C@H](CC(=O)N3CCOCC3)O[C@H](CO)[C@H]1O2,-5,.,9,.,-5,-14,.
CC(=O)c1ccc(NC(=O)CC2Nc3cccc4cccc(c34)NC2=O)cc1 (centres undefined),10,5,7,78*,.,10,-5%
COCCNC(=O)c1cccc2c1-c1ccccc1C2=O,1,0,-12,44,1,1,.
O=C(/C=C/c1ccco1)N(c1ccccn1)c1ccccn1,-2,2,-35,77*,.,-1,-1%
CC(=O)/C(N=Nc1c(C)n(C)n(-c2ccccc2)c1=O)=C(\C)O,0,1,-4,-7,.,-1,.
COc1ccc(-n2nnnc2SCC(=O)c2ccc3c(c2)OCCO3)cc1,.,-1,.,98*,5,.,-3%
Cc1c(C(=O)N(Cc2ccc(N(C)C)cc2)CC2CCCO2)oc2ccccc12 (centres undefined),19,-2,1,44,8,1,.
Cc1cc(C)n(CCC(=O)N2CCN(S(=O)(=O)c3ccccc3)CC2)n1,-2,0,-12,54*,14,0,0%
CCCNC(=O)C[C@H]1CC[C@@H]2[C@@H](COc3ccc(NC(=O)c4cccc(C(F)(F)F)c4)cc3C(=O)N2C)O1,0,.,4,.,1,-19,.
O=C(c1cc(-c2ccccc2)nc2ccccc12)N1CCCC1,-2,-2,0,0,0,-1,.
COC(=O)Nc1nnc(COc2cccc(C)c2)s1,-2,-2,-25,-2,.,1,.
C[C@H]1CN([C@@H](C)CO)C(=O)Cc2cc(NC(=O)Nc3ccc(C(F)(F)F)cc3)ccc2O[C@H]1CN(C)Cc1ccccc1,-1,.,9,.,0,.,.
COC(=O)N/N=C1/C/C(=N\NC(=O)OC)c2ccccc21,-1,11,-1,97*,1,15,-5%
O=C(O)C[C@@H]1C[C@@H]2c3cc(NC(=O)c4ccc5c(c4)OCO5)ccc3O[C@@H]2[C@H](CO)O1,-2,.,6,.,8,5,.
Cc1cc(NC2=CC(=O)C(=O)c3ccccc32)no1,-4,-2,-4,-1,.,-8,.
CCCCn1c(=O)[nH]c2nc3cc(N)ccc3nc2c1=O,-14,8,-425,110*,-54,-11,1%
CCN(CC)CCCN=C(C)C1=C(O)c2ccccc2C1=O,2,-4,-6,66*,10,-9,-1%
C[C@@H]1CN([C@@H](C)CO)C(=O)Cc2cc(NC(=O)c3ccncc3)ccc2O[C@H]1CN(C)Cc1ccc(Oc2ccccc2)cc1,20,.,-31,.,-12,.,.
CCNC(=O)c1cc2c(c(-c3cccc(-c4cccc(F)c4)c3)n1)[C@H](CCO)N([S@@](=O)C(C)(C)C)C2,5,.,0,.,-4,8,.
SMILES,MLL AF4-AF9 inh,N-glyco inh,RAD52 anneal inh,NSD2 HMT inh,RAD54 inh,FN deposit inh,AlphaScreen art
Cc1ccc(-c2csc3nc(CN(C)Cc4ccccc4)[nH]c(=O)c23)cc1,-2,0,-141,60*,-11,.,2%
C[C@@H]1CN([C@@H](C)CO)S(=O)(=O)c2ccc(-c3ccc(F)cc3)cc2O[C@H]1CN(C)C(=O)C1CC1,.,.,.,.,.,-4,.
Cc1cc(O)c(C(=O)/C=C/c2cccc([N+](=O)[O-])c2)c(=O)o1,-7,-2,-28,3,1,-1,.
O=C(NCC1CC1)c1ccc(-n2ccnc2)c2ccoc12,-2,0,-12,63*,-6,4,-3%
CN(C)C(=O)[C@@H]1[C@@H](CO)[C@@H]2Cn3c(ccc(-c4ccccc4F)c3=O)[C@H]1N2C(=O)c1ccccc1,0,.,-3,.,0,.,.
O=C(c1coc(=O)c(Br)c1)N1CCCc2ccccc21,.,-2,.,52*,-17,.,-4%
C[C@H](CO)N1C[C@H](C)[C@H](CN(C)C(=O)C2CCCCC2)Oc2cc(-c3ccccc3)ccc2S1(=O)=O,4,.,10,.,4,.,.
CC1=Nc2cccc3cccc(c23)N1C,.,5,.,+,.,4,3%
CCCNC(=O)N1[C@H](CO)[C@H](c2ccccc2)[C@H]1CNC(=O)c1ccc(F)cc1,.,.,.,.,6,-8,.
C/C(CC(=O)Nc1ccccn1)=N\NC(=O)C(=O)Nc1cccc(Cl)c1C,.,1,.,60*,-12,.,-2%
COc1ccc2c(c1)c1nc3ccccc3nc1n2CCn1c(=O)oc2ccccc21,.,3,.,58*,-9,6,0%
CCn1c(SC(=O)NC2CCCCC2)nnc1-c1cccs1,.,10,.,59*,3,1,-1%
COc1cccc(-c2ccc(C3[C@H]4CNC[C@@H]3N4Cc3ccc(F)cc3)cc2)c1 (some centres undefined),0,.,20,.,.,-12,.
c1coc(-c2nnc(-c3ccco3)nn2)c1,-3,2,-14,140*,5,7,-6%
CC(=O)C1=C(C)OC2(O)c3ccccc3C(=O)C12O (centres undefined),-1,2,-1,90*,1,8,-1%
Cc1ccc(S(=O)(=O)N[C@@H]2C=C[C@H](CC(=O)N3CCc4ccccc4C3)O[C@@H]2CO)cc1,-2,.,4,.,3,.,.
CC(C)c1ccc(NC(=S)N2CCCC(c3ccc(F)cc3)=N2)cc1,2,0,-1,60*,.,-5,0%
CCN(C(=S)Nc1cccnc1)c1cccc2ccccc12,-1,2,-3,100*,.,.,-6%
COc1ccc(C#Cc2cnc3c(c2)C(=O)N([C@@H](C)CO)C[C@@H](C)[C@H](CN(C)C(=O)Nc2cccc(OC)c2)O3)cc1,.,.,.,.,.,3,.
